# Assay results reported in PMC3322254 (Biochemical Pharmacology, 2012).
# Key:
# hA3AR [1] = biological target: T1, hA3AR (Homo sapiens, UniProt P0DMS8); test: Radioligand membrane binding assay with [125I]I-AB-MECA
# T1 sequence (P0DMS8 1-318): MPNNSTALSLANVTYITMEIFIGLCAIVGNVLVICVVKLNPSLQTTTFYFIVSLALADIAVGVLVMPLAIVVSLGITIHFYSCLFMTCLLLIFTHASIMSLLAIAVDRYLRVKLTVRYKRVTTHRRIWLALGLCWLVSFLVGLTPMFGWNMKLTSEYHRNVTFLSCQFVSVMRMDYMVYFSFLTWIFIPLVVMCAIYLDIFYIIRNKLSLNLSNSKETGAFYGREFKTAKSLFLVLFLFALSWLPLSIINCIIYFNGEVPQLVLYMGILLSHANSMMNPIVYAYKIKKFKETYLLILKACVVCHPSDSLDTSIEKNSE
# Procedure, shortened: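 Membranes came from CHO (hA1, hA3) or HEK293 (hA2A) cells, homogenized in 50 mM Tris-HCl pH 7.5 with 10 mM MgCl2, pelleted at 20,000 × g and stored at −80 °C with 3 units/ml adenosine deaminase. Protein was measured by Bradford. […] Ki values were obtained at each subtype.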
# A2AAR = A2AAR (Homo sapiens, UniProt P29274); test: FCM binding of MRS5449 to HEK cells expressing the A2AAR
# Procedure, shortened: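 Stably transfected lines grew in DMEM/F12 (1:1) with 10% FBS, 2 mM L-glutamine and penicillin/streptomycin: A1AR CHO cells under 500 μg/ml hygromycin B, A2AAR HEK293 cells under 800 μg/ml G418. Cells were seeded about 400,000/well and grown 24 h at 37 °C, 5% CO2. At about 80% confluency the medium was refreshed and the fluorescent tracer added. Cells were then washed, detached with 0.2% EDTA and read by flow cytometry (488 nm excitation), with autofluorescence subtracted.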
# hA3AR [2] = biological target: T1, hA3AR; test: Fluorescent ligand binding
# Procedure, shortened: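 hA3AR-CHO cells were incubated in medium at 37 °C, 5% CO2. Preliminary screen: 1 h with conjugates at 1.5–20 μM or tracer at 10 nM. Saturation: tracer 2.5–250 nM for 1 h. Kinetics: 10 nM tracer, read from 5 min to 3 h, with dissociation started at 90 min by 10 μM non-fluorescent A3AR antagonist. Cells were EDTA-detached and read by flow cytometry; MFI was corrected for autofluorescence and converted to MESF using bead calibration.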
# A2AAR, sequence (P29274 whole entry): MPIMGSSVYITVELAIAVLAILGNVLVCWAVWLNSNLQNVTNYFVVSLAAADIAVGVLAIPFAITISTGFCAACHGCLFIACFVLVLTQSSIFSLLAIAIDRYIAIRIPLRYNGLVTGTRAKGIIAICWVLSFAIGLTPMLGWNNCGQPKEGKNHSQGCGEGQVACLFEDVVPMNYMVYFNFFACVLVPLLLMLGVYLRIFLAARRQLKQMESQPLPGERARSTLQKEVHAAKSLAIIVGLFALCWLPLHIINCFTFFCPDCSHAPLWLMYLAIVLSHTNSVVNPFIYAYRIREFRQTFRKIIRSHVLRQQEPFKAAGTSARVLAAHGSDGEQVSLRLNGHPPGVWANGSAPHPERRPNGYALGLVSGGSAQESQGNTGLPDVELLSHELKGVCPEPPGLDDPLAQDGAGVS
structure (smiles),measurement,setting,value
"N=c1ccc2c(-c3ccc(C(=O)NCCCCCCn4cc(CCCC(=O)Nc5nc6ccc(Cl)cc6c6nc(-c7ccco7)nn56)nn4)cc3C(=O)O)c3ccc(N)c(S(=O)(=O)O)c3oc-2c1S(=O)(=O)O [Compound 9, 2-(6-Amino-3-iminio-4,5-disulfonato-3H-xanthen-9-yl)-5-((6-(4-(4-((9-chloro-2-(furan-2-yl)-[1,2,4]triazolo[1,5-c]quinazolin-5-yl)amino)-4-oxobutyl)-1H-1,2,3-triazol-1-yl)hexyl)carbamoyl)benzoate]",Ki,"hA3AR [1]; read-out: A3 Ki, CHO cells stably expressing hA3AR, agonist radioligand [125I]I-AB-MECA",6.4 ± 2.5 nM
same,selectivity for the A3AR,"hA3AR [1]; versus hA1 and hA2AARs, from radioligand Ki values",over 10 fold
same,binding compared with the binding to the A3AR (expressed as 100%),A2AAR,0.5%
same,"Nonspecific binding, % of total binding","hA3AR [2]; 10 nM MRS5449, in presence of 10 μM MRS1220 or 10 μM Cl-IB-MECA or in control CHO cells",less than 1%
same,fluorescence emission (MFI) of cell-bound ligand,"hA3AR [2]; preliminary FCM, 1 h, 37 °C, 1.5-20 μM for 1-6, 10 nM MRS5449",sufficiently high MFI
